For 24 compounds, AA results are on record in ChEMBL document CHEMBL1126698, “Synthesis and amnesia-reversal activity of a series of 7- and 5-membered 3-acylamino lactams” (1993).

Common to all, as to format: functional
The subject of assay [1] is Mus musculus. In words: Amnesia-reversal activity in ECS-induced amnesia model of mice at 1 mg/kg i.p. Conditions: route intraperitoneal. The method in brief:
(§1)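 Male CD1 mice (24–28 g), step-through passive avoidance. Amnesia induced by ECS through auricular electrodes (20 mA, 0.6 ms pulses, 0.5 s, 50 Hz) immediately after the acquisition trial. Compound given ip 30 min before acquisition, at doses equimolar to 1 or 10 mg/kg Piracetam. Retention latency capped at 300 s. AA = CI(treated)/CI(sham) × 100, with CI derived from Mann-Whitney U versus amnesic controls.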

For assay [2], the system named is Mus musculus. In words: Amnesia-reversal activity in ECS-induced amnesia model of mice at 10 mg/kg i.p. The following applies: route intraperitoneal. The method in brief: as §1
Assay [3] has as its system Mus musculus. The assay is described as follows: Amnesia-reversal activity in scopolamine-induced amnesia model of mice at 1 mg/kg i.p. Conditions: route intraperitoneal. The method in brief:
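Step-through passive avoidance in male CD1 mice (24–28 g). Scopolamine hydrobromide 1.5 mg/kg sc given 15 min before the acquisition trial. Test substance given ip 30 min before acquisition at a dose equimolar to 1 mg/kg Piracetam. Retention latency end point 300 s. AA is the treated-to-sham ratio of confrontation indices (×100), each index computed from Mann-Whitney U against the scopolamine-only group.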

Assay [4] relates to Mus musculus. In words: Amnesia-reversal activity evaluated in ECS-induced amnesia model of mice at a dose of 1 mg/kg. The procedure, abridged:
(§2)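 Male CD1 mice (24–28 g), step-through passive avoidance, retention end point 300 s. ECS via auricular electrodes (20 mA, 0.6 ms pulses, 0.5 s, 50 Hz) immediately after the acquisition trial. Compounds given ip 30 min before acquisition at doses equimolar to 1, 10 (and 100 for references) mg/kg Piracetam. Retention latency vs control by Mann-Whitney U. AA = CI treated/CI sham ×100.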

For assay [5], the system named is Mus musculus. The assay is described as follows: Amnesia-reversal activity evaluated in ECS-induced amnesia model of mice at a dose of 10 mg/kg. The method in brief:
as §2

Assay [6] concerns Mus musculus. In words: Amnesia-reversal activity evaluated in scopolamine-induced amnesia model of mice at a dose of 1 mg/kg. The method in brief: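 Male CD1 mice (24–28 g), step-through passive avoidance, retention end point 300 s. Scopolamine hydrobromide 1.5 mg/kg sc 15 min before acquisition. Compounds given ip 30 min before acquisition at a dose equimolar to 1 mg/kg Piracetam. Retention latency vs control by Mann-Whitney U. AA = CI treated/CI sham ×100.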

Assay [7] has as its system Mus musculus. In words: Amnesia-reversal activity (AA) evaluated in ECS-induced amnesia model of mice at a dose of 100 mg/kg. The method in brief: as §2

As for `NC(=O)CN1CCCC[C@H](NC(=O)CCCc2ccccc2)C1=O`, the AA in the assay on Mus musculus [1], in the assay with Mus musculus [2] and with Mus musculus [3] was 0 in each case.
On to `N[C@H]1CCCCNC1=O`, for which the AA was 37 in the assay on Mus musculus [4], 26 in the assay with Mus musculus [5] and 47 in the assay with Mus musculus [6].
On to `COC(=O)CN1CCCC[C@H](NC=O)C1=O`, for which the AA in the assay with Mus musculus [1] is 0; in the assay on Mus musculus [2], 9; with Mus musculus [3] it was 0.
Consider `O=C(CN1CCCC1=O)NC1CCCCNC1=O` (stereo not drawn), for which the AA is 10 in the assay with Mus musculus [1], 0 in the assay with Mus musculus [2] and 21 in the assay on Mus musculus [3].
`O=C(N[C@@H]1CCCCNC1=O)c1cccc(C(F)(F)F)c1`: the AA with Mus musculus [1] is given as 21; in the assay on Mus musculus [2], 0; in the assay with Mus musculus [3], 15.
Turning to `O=C1NCCCCC1NC(=O)[C@@H]1CCCN1C(=O)OCc1ccccc1` (stereo partly drawn), the AA in the assay with Mus musculus [1] stood at 0; in the assay with Mus musculus [3], 27.
Consider `NC(=O)CN1CCCC[C@H](NC=O)C1=O`, for which the AA in the assay on Mus musculus [1] is reported as 55; in the assay with Mus musculus [2], 9; in the assay with Mus musculus [3], 0.
Regarding `N[C@H]1CCNC1=O`, the AA worked out at 24 in the assay with Mus musculus [4], 0 with Mus musculus [5] and 0 in the assay with Mus musculus [6].
On to `O=CNC1CCCCNC1=O` (stereo not drawn), for which the results for the AA with Mus musculus [1], in the assay with Mus musculus [2] and in the assay on Mus musculus [3] were 71, 55 and 49, respectively.
`COc1ccc(C(=O)NC2CCCCNC2=O)cc1` (stereo not drawn): the AA in the assay with Mus musculus [1] was 37; in the assay with Mus musculus [2], 37; in the assay on Mus musculus [3], 0.
`NC(=O)CN1CCCC1=O` [PIRACETAM]: the AA in the assay with Mus musculus [1] is 0; in the assay with Mus musculus [2], 0; with Mus musculus [7] it was 39.
Take `O=C(NC1CCCCNC1=O)c1cccc(C(F)(F)F)c1` (stereo not drawn): the AA is listed as 18 with Mus musculus [1], 17 in the assay with Mus musculus [2] and 65 with Mus musculus [3].
As to `O=CCN1CCCC[C@H](NC(=O)CCCc2ccccc2)C1=O`, the AA with Mus musculus [4] is recorded as 0; with Mus musculus [5] it was 25; in the assay with Mus musculus [6] it was 26.
With `O=CNC1CCNC1=O` (stereo not drawn), the results for the AA in the assay on Mus musculus [4], with Mus musculus [5] and in the assay with Mus musculus [6] were 53, 9 and 0, respectively.
With `CC(=O)NC1CCCCNC1=O` (stereo not drawn), the AA in the assay on Mus musculus [1] is reported as 7; in the assay on Mus musculus [2] it was 14; with Mus musculus [3], 39.
Turning to `O=C(CCCc1ccccc1)NC1CCCCNC1=O` (stereo not drawn), the AA worked out at 0 with Mus musculus [1], 0 in the assay on Mus musculus [2] and 5 with Mus musculus [3].
Take `O=CN[C@H]1CCCCN(CCO)C1=O`: the AA with Mus musculus [1] was 46; in the assay on Mus musculus [2], 61; in the assay with Mus musculus [3], 7.
The corresponding values for `O=C(CCCc1ccccc1)N[C@H]1CCCCN(CCO)C1=O` are 7, 20 and 12.
With `COC(=O)CN1CCCC[C@H](NC(=O)CCCc2ccccc2)C1=O`, the AA in the assay on Mus musculus [4], with Mus musculus [5] and in the assay on Mus musculus [6] was 0 in each case.
Regarding `O=C(NC1CCNC1=O)c1cccc(C(F)(F)F)c1` (stereo not drawn), the results for the AA with Mus musculus [1], in the assay on Mus musculus [2] and with Mus musculus [3] were 51, 58 and 0, respectively.
Turning to `COc1ccc(C(=O)N2CCCC2=O)cc1` [ANIRACETAM], the AA was 29 in the assay on Mus musculus [1], 0 with Mus musculus [2], 83 with Mus musculus [7] and 18 in the assay on Mus musculus [3].
As for `NC(=O)CN1CC(O)CC1=O` (stereo not drawn) [OXIRACETAM], the AA in the assay with Mus musculus [1] is listed as 31; in the assay with Mus musculus [2], 8; in the assay on Mus musculus [7], 57; with Mus musculus [3] it was 0.
As for `N[C@@H]1CCCCNC1=O`, the AA in the assay on Mus musculus [4] is 0; with Mus musculus [5], 25; in the assay on Mus musculus [6] it was 44.
Take `COc1cc(C(=O)NC2CCCCNC2=O)cc(OC)c1OC` (stereo not drawn): the AA in the assay on Mus musculus [1] is recorded as 31; in the assay with Mus musculus [2], 42; in the assay on Mus musculus [3], 0.
